ChEMBL document CHEMBL1153240, “Microwave assisted synthesis and in vitro cytotoxicities of substituted (Z)-2-amino-5-(1-benzyl-1H-indol-3-yl)methylene-1-methyl-1H-imidazol-4(5H)-ones against human tumor cell lines” (2010)

Legend:
Format in all cases: functional
[1] = system: CCRF-CEM; assay: Cytotoxicity against human CCRF-CEM cells
Summary of the method: (§1)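 NCI 60-cell-line panel, five-dose response study. Effect is plotted against log10 drug concentration for each cell line. GI50 is the molar concentration giving a 50% reduction in net protein increase relative to control cells. LC50 is the concentration lethal to 50% of cells.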

[2] = system: HL-60; assay: Cytotoxicity against human HL60 cells; summary of the method: as §1
[3] = system: K562; assay: Cytotoxicity against human K562 cells; summary of the method: as §1
[4] = system: MOLT-4; assay: Cytotoxicity against human MOLT4 cells; summary of the method: as §1
[5] = Cytotoxicity against human […] cells; summary of the method: as §1
[6] = system: SR; assay: Cytotoxicity against human SR cells; summary of the method: as §1
[7] = system: A549; assay: Cytotoxicity against human A549 cells; summary of the method: as §1
[8] = system: EKVX; assay: Cytotoxicity against human EKVX cells; summary of the method: as §1
[9] = system: HOP-62; assay: Cytotoxicity against human HOP62 cells; summary of the method: as §1
[10] = system: NCI-H226; assay: Cytotoxicity against human NCI-H226 cells; summary of the method: as §1
[11] = system: NCI-H23; assay: Cytotoxicity against human NCI-H23 cells; summary of the method: as §1
[12] = system: NCI-H322M; assay: Cytotoxicity against human NCI-H322M cells; summary of the method: as §1
[13] = system: NCI-H460; assay: Cytotoxicity against human NCI-H460 cells; summary of the method: as §1
[14] = system: NCI-H522; assay: Cytotoxicity against human NCI-H522 cells; summary of the method: as §1
[15] = system: COLO 205; assay: Cytotoxicity against human COLO205 cells
Summary of the method: (§2)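 NCI 60-cell-line panel, five-concentration dose-response. Cytotoxic effect was plotted against log10 drug concentration for each line. GI50 is the molar concentration giving a 50% reduction in net protein increase relative to control cells. LC50 is the concentration lethal to 50% of cells. Both were read from the curves.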

[16] = system: HCC 2998; assay: Cytotoxicity against human HCC2998 cells; summary of the method: as §1
[17] = system: HCT-116; assay: Cytotoxicity against human HCT116 cells; summary of the method: as §1
[18] = system: HCT-15; assay: Cytotoxicity against human HCT15 cells; summary of the method: as §1
[19] = system: HT-29; assay: Cytotoxicity against human HT-29 cells; summary of the method: as §2
[20] = system: KM12; assay: Cytotoxicity against human KM12 cells; summary of the method: as §1
[21] = system: SW-620; assay: Cytotoxicity against human SW620 cells
Summary of the method: (§3)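 NCI 60 human tumor cell line panel, five-dose dose-response study. Cytotoxic effect was plotted against log10 drug concentration for each cell line. GI50 is the molar concentration giving 50% reduction in net protein increase versus control cells. LC50 is the concentration lethal to 50% of cells.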

[22] = system: SF-539; assay: Cytotoxicity against human SF539 cells; summary of the method: as §1
[23] = system: SNB-19; assay: Cytotoxicity against human SNB19 cells; summary of the method: as §1
[24] = system: SNB-75; assay: Cytotoxicity against human SNB75 cells; summary of the method: as §1
[25] = system: U-251; assay: Cytotoxicity against human U251 cells; summary of the method: as §3
[26] = system: LOX IMVI; assay: Cytotoxicity against human LOXIMVI cells; summary of the method: as §1
[27] = system: Malme-3M; assay: Cytotoxicity against human MALME-3M cells; summary of the method: as §1
[28] = system: M14; assay: Cytotoxicity against human M14 cells; summary of the method: as §1
[29] = system: MDA-MB-435; assay: Cytotoxicity against human MDA-MB-435 cells; summary of the method: as §2
[30] = system: SK-MEL-2; assay: Cytotoxicity against human SK-MEL-2 cells; summary of the method: as §1
[31] = system: SK-MEL-28; assay: Cytotoxicity against human SK-MEL-28 cells; summary of the method: as §1
[32] = system: SK-MEL-5; assay: Cytotoxicity against human SK-MEL-5 cells; summary of the method: as §1
[33] = system: UACC-257; assay: Cytotoxicity against human UACC257 cells; summary of the method: as §3
[34] = system: IGROV-1; assay: Cytotoxicity against human IGROV1 cells; summary of the method: as §1
[35] = system: OVCAR-3; assay: Cytotoxicity against human OVCAR-3 cells; summary of the method: as §1
[36] = system: OVCAR-4; assay: Cytotoxicity against human OVCAR4 cells; summary of the method: as §1
[37] = system: OVCAR-5; assay: Cytotoxicity against human OVCAR5 cells; summary of the method: as §1
[38] = system: OVCAR-8; assay: Cytotoxicity against human OVCAR8 cells; summary of the method: as §1
[39] = system: NCI/ADR-RES; assay: Cytotoxicity against human NCI/ADR-RES cells; summary of the method: as §1
[40] = system: SK-OV-3; assay: Cytotoxicity against human SKOV3 cells; summary of the method: as §1
[41] = system: 786-0; assay: Cytotoxicity against human 786-0 cells; summary of the method: as §1
[42] = system: A498; assay: Cytotoxicity against human A498 cells; summary of the method: as §1
[43] = system: ACHN; assay: Cytotoxicity against human ACHN cells; summary of the method: as §1
[44] = system: CAKI-1; assay: Cytotoxicity against human Caki1 cells; summary of the method: as §1
[45] = system: RXF 393; assay: Cytotoxicity against human RXF393 cells; summary of the method: as §1
[46] = system: SN12C; assay: Cytotoxicity against human SN12C cells; summary of the method: as §1
[47] = system: TK-10; assay: Cytotoxicity against human TK10 cells; summary of the method: as §3
[48] = system: UO-31; assay: Cytotoxicity against human UO31 cells; summary of the method: as §3
[49] = system: PC-3; assay: Cytotoxicity against human PC3 cells; summary of the method: as §1
[50] = system: DU-145; assay: Cytotoxicity against human DU145 cells; summary of the method: as §1
[51] = system: MCF7; assay: Cytotoxicity against human MCF7 cells; summary of the method: as §1
[52] = system: MDA-MB-231; assay: Cytotoxicity against human MDA-MB-231 cells; summary of the method: as §1
[53] = Cytotoxicity against human Hs 578T cells; summary of the method: as §1
[54] = system: BT-549; assay: Cytotoxicity against human BT549 cells; summary of the method: as §1
[55] = system: T47D; assay: Cytotoxicity against human T47D cells; summary of the method: as §3
[56] = system: MDA-MB-468; assay: Cytotoxicity against human MDA-MB-468 cells; summary of the method: as §1
[57] = system: HOP-92; assay: Cytotoxicity against human HOP92 cells; summary of the method: as §1
[58] = system: SF-268; assay: Cytotoxicity against human SF268 cells; summary of the method: as §1
[59] = system: SF-295; assay: Cytotoxicity against human SF295 cells; summary of the method: as §1
[60] = read-out: LC50 (the source's name)

`COC(=O)c1ccc(Cn2cc(/C=C3/C(=O)N=C(N)N3C)c3ccccc32)cc1` showed a GI50 [1] of 2.91 µM, a CC50 [1, 60] of over 100 µM and a GI50 [2] of 2.67 µM. It also gave an LC50 [2] of over 100 µM, a GI50 [3] of 2.23 µM and a CC50 [3, 60] of over 100 µM. For the same compound, the GI50 [4] was 2.42 µM, the CC50 [4, 60] was over 100 µM and the GI50 [5] was 3.25 µM. It also gave an LC50 (concentration lethal to 50% of cells) [5] of over 100 µM, a GI50 [6] of 2.48 µM and a CC50 [6, 60] of over 100 µM. The GI50 [7] was 5.05 µM, the CC50 [7, 60] was over 100 µM and the GI50 [8] was over 100 µM. It also gave a CC50 [8, 60] of over 100 µM, a GI50 [9] of 1.99 µM and a CC50 [9, 60] of 33 µM. For the same compound, the GI50 [10] was 2.26 µM, the LC50 [10] was over 100 µM and the GI50 [11] was 3.23 µM. The LC50 (concentration lethal to 50% of cells) [11] was 58.8 µM, the GI50 [12] was 2.56 µM and the CC50 [12, 60] was over 100 µM. It also gave a GI50 [13] of 2.55 µM, a CC50 [13, 60] of over 100 µM and a GI50 [14] of 1.93 µM. It also gave an LC50 [14] of over 100 µM, a GI50 [15] of 1.91 µM and a GI50 [16] of 2.99 µM. The CC50 [16, 60] was 4.71 µM, the GI50 [17] was 1.79 µM and the CC50 [17, 60] was 7.7 µM. The GI50 [18] was 2.27 µM, the CC50 [18, 60] was over 100 µM and the GI50 [19] was 2.17 µM. For the same compound, the GI50 [20] was 3.18 µM, the CC50 [20, 60] was over 100 µM and the GI50 [21] was 2.2 µM. For the same compound, the CC50 [21, 60] was over 100 µM, the GI50 [22] was 1.54 µM and the CC50 [22, 60] was 5.56 µM. For the same compound, the GI50 [23] was 2.39 µM, the CC50 [23, 60] was 31 µM and the GI50 [24] was 1.46 µM. The LC50 (concentration lethal to 50% of cells) [24] was 5.47 µM, the GI50 [25] was 1.81 µM and the CC50 [25, 60] was 7.72 µM. It also gave a GI50 [26] of 1.89 µM, an LC50 [26] of 8.66 µM and a GI50 [27] of 1.7 µM. The CC50 [27, 60] was 8.33 µM, the GI50 [28] was 1.9 µM and the LC50 [28] was 7.25 µM. It also gave a GI50 [29] of 1.93 µM, a GI50 [30] of 2.7 µM and a CC50 [30, 60] of over 100 µM. The GI50 [31] was 1.78 µM, the CC50 [31, 60] was 6.14 µM and the GI50 [32] was 1.69 µM. The LC50 [32] was 5.75 µM, the GI50 [33] was 17.9 µM and the LC50 [33] was over 100 µM. The GI50 [34] was 5.91 µM, the CC50 [34, 60] was over 100 µM and the GI50 [35] was 2.29 µM. For the same compound, the CC50 [35, 60] was 7.98 µM, the GI50 [36] was 2.18 µM and the CC50 [36, 60] was over 100 µM. The GI50 [37] was 1.9 µM, the CC50 [37, 60] was 18.5 µM and the GI50 [38] was 3.45 µM. The CC50 [38, 60] was over 100 µM, the GI50 [39] was 9.46 µM and the CC50 [39, 60] was over 100 µM. It also gave a GI50 [40] of 1.98 µM, a CC50 [40, 60] of 8.68 µM and a GI50 [41] of 1.75 µM. For the same compound, the LC50 [41] was 5.85 µM, the GI50 [42] was 14.1 µM and the CC50 [42, 60] was 53.2 µM. It also gave a GI50 [43] of 1.76 µM, a CC50 [43, 60] of 6.14 µM and a GI50 [44] of 35.1 µM. The GI50 [45] was 1.95 µM, the CC50 [45, 60] was 8.71 µM and the GI50 [46] was 1.74 µM. The CC50 [46, 60] was 8.59 µM, the GI50 [47] was 3.16 µM and the CC50 [47, 60] was over 100 µM. It also gave a GI50 [48] of 3.2 µM, a CC50 [48, 60] of over 100 µM and a GI50 [49] of 6.27 µM. It also gave a CC50 [49, 60] of over 100 µM, a GI50 [50] of 2.25 µM and a CC50 [50, 60] of 14.8 µM. The GI50 [51] was 2.45 µM, the CC50 [51, 60] was 77.8 µM and the GI50 [52] was 2.01 µM. The LC50 [52] was 14.3 µM, the GI50 [53] was 2.17 µM and the LC50 [53] was over 100 µM. The GI50 [54] was 1.73 µM, the CC50 [54, 60] was over 100 µM and the GI50 [55] was 1.5 µM. For the same compound, the CC50 [55, 60] was 5.74 µM, the GI50 [56] was 1.63 µM and the LC50 [56] was 6.78 µM. The GI50 [57] was 1.51 µM, the CC50 [57, 60] was 7.75 µM and the GI50 [58] was 2.56 µM. For the same compound, the CC50 [58, 60] was over 100 µM, the GI50 [59] was 2.36 µM and the CC50 [59, 60] was over 100 µM.
